Our source for the Ratio Ki and Ki values is ChEMBL document CHEMBL2177027, “Exploring the directionality of 5-substitutions in a new series of 5-alkylaminopyrazolo[4,3-e]1,2,4-triazolo[1,5-c]pyrimidine as a strategy to design novel human a(3) adenosine receptor antagonists” (J Med Chem, 2012).

Experiment [1] deals with Adenosine receptors; A1 & A3 (Homo sapiens) (UniProt P30542+P0DMS8). The experiment is described as follows: Selectivity ratio of Ki for human adenosine A1 receptor expressed in CHO cell membrane to Ki for human adenosine A3 receptor expressed in CHO cell membrane. It is filed as cell-based.
The nature of experiment [2]: Selectivity ratio of Ki for human adenosine A2A receptor expressed in CHO cell membrane to Ki for human adenosine A3 receptor expressed in CHO cell membrane. The experiment is classed as cell-based.
The target of the next experiment is T1, Adenosine receptor A2b (Homo sapiens, UniProt P29275).
T1 sequence (P29275 whole entry): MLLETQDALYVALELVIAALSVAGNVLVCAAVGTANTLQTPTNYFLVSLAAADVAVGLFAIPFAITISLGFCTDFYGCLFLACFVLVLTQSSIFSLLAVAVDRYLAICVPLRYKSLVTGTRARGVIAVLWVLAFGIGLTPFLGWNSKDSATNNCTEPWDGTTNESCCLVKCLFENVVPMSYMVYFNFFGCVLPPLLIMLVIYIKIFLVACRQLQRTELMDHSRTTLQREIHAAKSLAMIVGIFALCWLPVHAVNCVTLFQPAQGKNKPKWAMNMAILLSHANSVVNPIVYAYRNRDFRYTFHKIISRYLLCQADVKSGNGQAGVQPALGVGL
The experiment is described as follows: Antagonist activity at human adenosine A2B receptor expressed in CHO cells assessed as NECA-induced adenylate cyclase activity. It is filed as functional, cell-based. The gist of the method: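 Membranes from stably transfected CHO cells made with a single high-speed spin of the homogenate. Incubated 20 min with about 150 000 cpm [α-³²P]ATP in mixture lacking EDTA and NaCl. IC50 taken from concentration-dependent inhibition of NECA-stimulated adenylyl cyclase using Hill equation.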

Another experiment addresses T2, Adenosine receptor A3 (Homo sapiens, UniProt P0DMS8).
T2 sequence (P0DMS8 whole entry): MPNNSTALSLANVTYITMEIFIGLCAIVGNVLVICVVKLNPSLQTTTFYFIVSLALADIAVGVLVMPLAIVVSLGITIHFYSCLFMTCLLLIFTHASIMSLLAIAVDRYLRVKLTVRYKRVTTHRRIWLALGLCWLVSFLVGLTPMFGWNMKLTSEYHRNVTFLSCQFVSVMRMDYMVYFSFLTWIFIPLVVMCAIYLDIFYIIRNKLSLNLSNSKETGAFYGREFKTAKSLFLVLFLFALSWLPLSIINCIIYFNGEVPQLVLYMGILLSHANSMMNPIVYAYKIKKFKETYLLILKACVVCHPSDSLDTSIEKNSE
The experiment is described as follows: Displacement of [3H]NECA from human adenosine A3 receptor expressed in CHO cell membrane. The experiment is classed as cell membranes. The gist of the method:
(§1)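 CHO cells stably transfected with the human receptor subtype. Membranes were prepared by a 1000g spin to clear fragments and nuclei, then pelleted from the supernatant at 100 000g. Pellet was resuspended in the respective binding buffer, frozen in liquid nitrogen and stored until radioligand competition binding.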
For orientation: Displacement assays read how much labelled ligand stays bound in the presence of the test substance.

The target of a further experiment is T3, Adenosine receptor A1 (Homo sapiens, UniProt P30542).
T3 sequence (P30542 whole entry): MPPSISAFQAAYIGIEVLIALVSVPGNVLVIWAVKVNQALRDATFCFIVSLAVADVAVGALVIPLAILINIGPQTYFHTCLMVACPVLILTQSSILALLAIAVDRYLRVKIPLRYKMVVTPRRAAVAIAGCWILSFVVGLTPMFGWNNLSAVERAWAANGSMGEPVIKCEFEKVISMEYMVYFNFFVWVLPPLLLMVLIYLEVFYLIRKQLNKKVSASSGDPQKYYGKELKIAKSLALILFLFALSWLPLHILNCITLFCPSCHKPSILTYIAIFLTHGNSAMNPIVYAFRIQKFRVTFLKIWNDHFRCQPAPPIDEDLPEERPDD
The experiment is described as follows: Displacement of [3H]CCPA from human adenosine A1 receptor expressed in CHO cell membrane. It is filed as cell membranes. The gist of the method: as §1

For the next experiment, the target named is Adenosine receptor A2a (Homo sapiens, UniProt P29274). The experiment is described as follows: Displacement of [3H]NECA from human adenosine A2A receptor expressed in CHO cell membrane. The experiment is classed as cell membranes. The gist of the method:
as §1

A short description of experiment [3]: Selectivity ratio of Ki for human adenosine A1 receptor expressed in CHO cell membrane to Ki for human adenosine A2A receptor expressed in CHO cell membrane. It is filed as cell-based.

pKi: −log10 of the molar value.

The term pKi denotes the Ki on a negative log10 scale, so that one unit is a factor of ten.

Sequence of Adenosine receptor A2a (P29274 whole entry): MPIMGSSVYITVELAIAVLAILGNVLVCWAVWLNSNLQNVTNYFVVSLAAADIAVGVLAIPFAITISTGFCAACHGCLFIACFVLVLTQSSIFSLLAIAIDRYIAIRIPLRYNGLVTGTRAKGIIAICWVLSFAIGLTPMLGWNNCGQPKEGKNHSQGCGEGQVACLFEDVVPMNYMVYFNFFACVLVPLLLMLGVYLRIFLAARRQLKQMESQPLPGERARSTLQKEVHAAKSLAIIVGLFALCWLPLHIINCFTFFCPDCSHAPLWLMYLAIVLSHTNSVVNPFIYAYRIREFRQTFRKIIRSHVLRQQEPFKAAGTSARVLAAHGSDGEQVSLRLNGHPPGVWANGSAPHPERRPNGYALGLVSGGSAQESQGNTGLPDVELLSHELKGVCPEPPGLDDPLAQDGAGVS

As for `CCCCCC(C)Nc1nc2nn(C)cc2c2nc(-c3ccco3)nn12` (stereo not given), the Ratio Ki in experiment [1] stood at 28.8; in experiment [2], 51.7; in experiment [3], 0.56. The pKi on Adenosine receptor A2b is 5.12; at Adenosine receptor A3 it was 8.06; on Adenosine receptor A1 it was 6.61; at Adenosine receptor A2a it was 6.35.
In the case of `CCCCC(CC)CNc1nc2nn(C)cc2c2nc(-c3ccco3)nn12` (stereo not given), the Ratio Ki in experiment [1] is 158; in experiment [2], 134; in experiment [3], 1.18. The pKi at Adenosine receptor A2b is under 5.00; on Adenosine receptor A3, 8.42; on Adenosine receptor A1, 6.22; at Adenosine receptor A2a, 6.29.
With `CCC(C)Nc1nc2nn(C)cc2c2nc(-c3ccco3)nn12` (racemic), the Ratio Ki turned out to be 25 in experiment [1], 47.4 in experiment [2] and 0.53 in experiment [3]. For the same molecule, the pKi on Adenosine receptor A2b was 5.41; on Adenosine receptor A3 it was 8.28; at Adenosine receptor A1, 6.88; at Adenosine receptor A2a, 6.61.
As to `CCCCCNc1nc2nn(C)cc2c2nc(-c3ccco3)nn12`, the Ratio Ki in experiment [1] amounted to 32.9; in experiment [2], 11.5; in experiment [3] it was 2.86. In addition, the pKi at Adenosine receptor A2b is 5.40; at Adenosine receptor A3 it was 7.84; on Adenosine receptor A1, 6.32; on Adenosine receptor A2a, 6.77.
`CC(C)Nc1nc2nn(C)cc2c2nc(-c3ccco3)nn12`: the results for the Ratio Ki in experiment [1], in experiment [2] and in experiment [3] were 9.76, 11.4 and 0.86, respectively. Moreover, the negative-log Ki (pKi) at Adenosine receptor A2b is 5.01; on Adenosine receptor A3, 7.47; at Adenosine receptor A1, 6.48; at Adenosine receptor A2a, 6.41.
In the case of `CC[C@H](C)Nc1nc2nn(C)cc2c2nc(-c3ccco3)nn12`, the Ratio Ki in experiment [1] turned out to be 11.7; in experiment [2], 22.2; in experiment [3], 0.53. Also, the pKi was 5.59 at Adenosine receptor A2b, 7.96 at Adenosine receptor A3, 6.89 on Adenosine receptor A1 and 6.61 at Adenosine receptor A2a.
`Cn1cc2c(nc(NC3CC3)n3nc(-c4ccco4)nc23)n1`: the Ratio Ki in experiment [1] worked out at 3; in experiment [2], 1.63; in experiment [3] it was 1.84. In addition, the pKi at Adenosine receptor A2b is 5.76; on Adenosine receptor A3, 7.16; on Adenosine receptor A1, 6.68; at Adenosine receptor A2a, 6.95.
Turning to `Cn1cc2c(nc(NC3CCCCCC3)n3nc(-c4ccco4)nc23)n1`, the Ratio Ki in experiment [1] turned out to be 14.5; in experiment [2], 21.8; in experiment [3], 0.66. For the same molecule, the pKi is 5.18 at Adenosine receptor A2b, 7.81 at Adenosine receptor A3, 6.65 at Adenosine receptor A1 and 6.47 on Adenosine receptor A2a.
On to `C[C@H](Nc1nc2nn(C)cc2c2nc(-c3ccco3)nn12)c1ccccc1`, for which the values for the Ratio Ki in experiment [1], in experiment [2] and in experiment [3] were 1130, 184 and 6.12, respectively. Also, the pKi on Adenosine receptor A2b was 5.28; on Adenosine receptor A3, 9.52; at Adenosine receptor A1, 6.47; on Adenosine receptor A2a, 7.26.
As for `Cn1cc2c(nc(NCc3ccc(F)cc3)n3nc(-c4ccco4)nc23)n1`, the Ratio Ki turned out to be 167 in experiment [1], 17.8 in experiment [2] and 9.41 in experiment [3]. In addition, the pKi was 5.50 on Adenosine receptor A2b, 8.31 at Adenosine receptor A3, 6.08 on Adenosine receptor A1 and 7.06 on Adenosine receptor A2a.
On to `CONc1nc2nn(C)cc2c2nc(-c3ccco3)nn12`, for which the Ratio Ki in experiment [1] turned out to be 6.81; in experiment [2], 0.46; in experiment [3], 14.9. In addition, the pKi at Adenosine receptor A2b is 5.07; on Adenosine receptor A3, 6.39; at Adenosine receptor A1, 5.56; at Adenosine receptor A2a, 6.73.
In the case of `Cn1cc2c(nc(NCc3ccccc3)n3nc(-c4ccco4)nc23)n1`, the Ratio Ki in experiment [1] was determined as 212; in experiment [2] it was 36.5; in experiment [3], 5.79. Further, the pKi at Adenosine receptor A2b was 5.48; at Adenosine receptor A3 it was 8.60; on Adenosine receptor A1, 6.28; at Adenosine receptor A2a, 7.04.
As for `Cn1cc2c(nc(NCCCCCO)n3nc(-c4ccco4)nc23)n1`, the Ratio Ki was 3.86 in experiment [1], 0.91 in experiment [2] and 4.23 in experiment [3]. Also, the pKi was under 5.00 on Adenosine receptor A2b, 6.87 on Adenosine receptor A3, 6.28 at Adenosine receptor A1 and 6.91 on Adenosine receptor A2a.
As to `COc1ccc(CNc2nc3nn(C)cc3c3nc(-c4ccco4)nn23)cc1OC`, the Ratio Ki in experiment [1] came out at 129; in experiment [2] it was 3.04; in experiment [3], 42.3. Besides, the pKi is under 5.52 at Adenosine receptor A2b, 7.68 at Adenosine receptor A3, 5.57 on Adenosine receptor A1 and 7.19 at Adenosine receptor A2a.
Turning to `COc1ccc(CNc2nc3nn(C)cc3c3nc(-c4ccco4)nn23)cc1`, the Ratio Ki in experiment [1] worked out at 63.9; in experiment [2], 25.6; in experiment [3] it was 2.5. Also, the pKi at Adenosine receptor A2b was 5.01; on Adenosine receptor A3, 8.16; on Adenosine receptor A1 it was 6.35; at Adenosine receptor A2a, 6.75.
For the molecule `Cn1cc2c(nc(N3CCCC3)n3nc(-c4ccco4)nc23)n1`, the Ratio Ki came to 9.24 in experiment [1], 3.72 in experiment [2] and 2.48 in experiment [3]. For the same molecule, the pKi on Adenosine receptor A2b was under 5.00; on Adenosine receptor A3, 7.45; at Adenosine receptor A1, 6.48; on Adenosine receptor A2a, 6.88.
For `CN(c1nc2nn(C)cc2c2nc(-c3ccco3)nn12)C1CCCCC1`, the Ratio Ki was 31.2 in experiment [1], 83.5 in experiment [2] and 0.37 in experiment [3]. Besides, the pKi was under 5.00 on Adenosine receptor A2b, 7.49 on Adenosine receptor A3, 5.99 on Adenosine receptor A1 and 5.56 at Adenosine receptor A2a.
Regarding `Cn1cc2c(nc(Cl)n3nc(-c4ccco4)nc23)n1`, the Ratio Ki in experiment [1] was determined as 17.9; in experiment [2], 81.5; in experiment [3], 0.22. Also, the pKi is under 5.00 at Adenosine receptor A2b, 6.44 on Adenosine receptor A3, 5.18 at Adenosine receptor A1 and 4.52 at Adenosine receptor A2a.
For `CCC(CO)Nc1nc2nn(C)cc2c2nc(-c3ccco3)nn12` (stereo not given), the Ratio Ki in experiment [1] was 3.48; in experiment [2], 3.29; in experiment [3], 1.06. In addition, the pKi is under 5.00 at Adenosine receptor A2b, 7.20 on Adenosine receptor A3, 6.66 at Adenosine receptor A1 and 6.68 on Adenosine receptor A2a.
For `Cn1cc2c(nc(NC3CCCCCCC3)n3nc(-c4ccco4)nc23)n1`, the Ratio Ki in experiment [1] was found to be 31.2; in experiment [2], 18; in experiment [3], 1.73. The pKi was under 5.00 on Adenosine receptor A2b, 7.81 on Adenosine receptor A3, 6.32 at Adenosine receptor A1 and 6.55 on Adenosine receptor A2a.
On to `Cn1cc2c(nc(NCCCCO)n3nc(-c4ccco4)nc23)n1`, for which the Ratio Ki in experiment [1] amounted to 4.13; in experiment [2], 1; in experiment [3], 4.14. Moreover, the pKi at Adenosine receptor A2b is under 5.00; at Adenosine receptor A3 it was 6.60; at Adenosine receptor A1 it was 5.98; at Adenosine receptor A2a, 6.60.
Regarding `COc1nc2nn(C)cc2c2nc(-c3ccco3)nn12`, the Ratio Ki in experiment [1] and in experiment [2] was over 36.5 in each case. The pKi at Adenosine receptor A2b is under 5.00; on Adenosine receptor A3, 6.09; on Adenosine receptor A1, under 4.52; at Adenosine receptor A2a, under 4.52.
As for `Cn1cc2c(nc(NC34CC5CC(CC(C5)C3)C4)n3nc(-c4ccco4)nc23)n1`, the Ratio Ki in experiment [1] was 87.6; in experiment [2] it was over 794. Further, the pKi on Adenosine receptor A2b is under 5.00; on Adenosine receptor A3 it was 7.42; on Adenosine receptor A1 it was 5.48; on Adenosine receptor A2a it was under 4.52.
Take `Cn1cc2c(n1)[nH]c(=O)n1nc(-c3ccco3)nc21`: the Ratio Ki in experiment [1] and in experiment [2] was over 5.68 throughout. In addition, the pKi at Adenosine receptor A2b is under 5.00; on Adenosine receptor A3, 5.28; at Adenosine receptor A1, under 4.52; on Adenosine receptor A2a, under 4.52.
